Most compounds without a hit are left out; they make up all but 12% or so of the library.
PKD1 inh: inhibitors of human PKD1 kinase; Q15139; PKD1 kinase fluorescence polarization assay; inhibition, % (test concentration not listed); 200,000 tested, 0.056% active; AID 797
L major viab: inhibitors of Leishmania major promastigote growth; Leishmania major promastigotes, resazurin fluorescence viability; inhibition, % at 10 µM; 200,000 tested, 9% active; AID 1063;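 note: promastigotes grown with compound for 44 hours at 28 °C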
Arbovirus anti: arbovirus infection inhibition; arbovirus infection cell-based antiviral screen; inhibition, % at 10 µM; 200,000 tested, 0.37% active; AID 1251; in the data active = inhibition above about 30%
Rad51 HR inh: blocks human Rad51 in homologous recombination; Q06609; hRad51 DNA strand exchange, fluorescence dequenching; inhibition, % at 10 µM; 200,000 tested, 0.085% active; AID 1385;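 active = inhibition above 40% at the single screening dose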;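 note: 0% = DMSO control wells and 100% = blanks with heterologous ssDNA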
Target sequence (Q06609 whole entry, looked up): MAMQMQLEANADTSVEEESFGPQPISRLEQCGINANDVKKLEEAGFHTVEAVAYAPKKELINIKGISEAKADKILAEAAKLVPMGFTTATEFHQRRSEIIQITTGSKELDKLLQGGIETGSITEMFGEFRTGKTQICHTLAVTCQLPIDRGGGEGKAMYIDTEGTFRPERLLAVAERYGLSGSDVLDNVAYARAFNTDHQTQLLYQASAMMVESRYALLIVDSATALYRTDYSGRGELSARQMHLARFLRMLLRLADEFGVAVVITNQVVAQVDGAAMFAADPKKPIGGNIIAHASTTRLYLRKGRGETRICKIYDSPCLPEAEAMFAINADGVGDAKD
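System: hRad51 filaments on single-stranded DNA; reagent: Fluorescein- and BHQ1-tagged 47-mer duplex; compound dosing: one concentration, 10 µM final; timing: filaments 15 min 37 °C, then compound 30 min; measured by: fluorescein emission 520 nm, excitation 485 nm; benchmarks: per-plate controls and blanks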
Wee1 degr inh: blocks degradation of human Wee1 kinase; reporter increase, % at 5 µM; HeLa Luc-Wee1K328M stability, luciferase luminescence; 100% = proteasome inhibitor MG132 effect; 220,000 tested, 1.2% active; AID 1321;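 active = activation above the mean of all tested compounds plus 3 SD, set per screening run, cut at about 8.8% in these data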;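 note: cells exposed to compound for 20 h before luminescence read; 0% = DMSO alone and 100% = MG132 at 30 µM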
CHOP inh: CHOP inhibition in unfolded protein response; CHO-K1 CHOP-promoter luciferase, tunicamycin-induced, 15-18 h; inhibition, % at 10 µM; 220,000 tested, 3.8% active; AID 2732;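 active = compounds that reduced the stress-induced luciferase reporter signal by more than about 70% of percent inhibition, limit read from the data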;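 note: 0% = tunicamycin plus vehicle and 100% = wells without tunicamycin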
* marks the source's active call; other numbers are inactive results; x = no result given. Cut-off read from the data, not from the text of the source, unless noted: active = inhibition above about 50%; inactive = the rest.

SMILES	PKD1 inh	L major viab	Arbovirus anti	Rad51 HR inh	Wee1 degr inh	CHOP inh
CN(C)Cc1c(-c2ccc(Cl)cc2)nc2ccc(Cl)cn12	2	68*	17	-14	-2	-21
CCC(C)(C)NC(=O)C(c1ccccc1F)N(Cc1ccco1)C(=O)c1csnn1 (stereo unspecified)	-10	57*	-2	-5	2	12
CCOc1cc(C)c(Cl)cc1S(=O)(=O)NCc1ccc2c(c1)OCO2	5	100*	-15	2	4	29
COc1ccc(C(=O)CC(=O)C(=O)NCCc2cccc(C)c2)cc1	-8	64*	6	5	4	62
O=C(NCCCN1CCOCC1)c1ccc(Sc2ccc(Br)cc2)c([N+](=O)[O-])c1	-6	92*	-2	9	-1	46
CCC(C)NC(=O)Cn1c(=O)n(-c2ccccc2)c(=O)c2ccc(C(=O)NCc3ccco3)cc21 (stereo unspecified)	3	-2	6	-2	2	5
CN1C(=O)N(C)C2(c3ccccc3)Nn3c(s/c(=C/c4ccccc4F)c3=O)=NC12c1ccccc1 (stereo unspecified)	-4	-5	6	x	0	71*
N=c1c2c(-c3ccccc3)c(-c3ccccc3)n(Cc3ccco3)c2ncn1CCCO	x	x	x	-11	-1	-22
CC(NC(=O)CCc1ccccc1)c1cc2c(cc1Cl)OCCO2 (stereo unspecified)	-9	7	-4	x	0	4
COc1cccc(-c2cc(C(=O)NCCCn3ccnc3)c3ccccc3n2)c1	-4	41	-6	11	3	15
COc1ccc(N(CC(=O)NCCC2=CCCCC2)S(=O)(=O)c2ccc(C)cc2)cc1	-2	2	0	4	-2	34
O=C(NNc1c(Cl)cccc1Cl)c1ccno1	x	x	x	2	0	-28
c1ccc2c(N3CCCCC3)nc(N3CCCC3)nc2c1	0	99*	-10	2	-4	17
Cc1ccc(NC(=O)C2CC(=O)n3ncnc3N2)cc1C (stereo unspecified)	-1	-6	0	-1	-1	7
CCOc1ccccc1NC(=O)COC(=O)/C=C/c1ccc(OC)c(OC)c1	10	7	-3	30	0	-4
O=C(Nc1cccc([N+](=O)[O-])c1)c1cnccn1	2	65*	5	-7	-1	9
c1ccc(CSCc2nc3ccccc3[nH]2)cc1	6	60*	9	-1	0	19
Cc1ccc(OCC(=O)N/N=C/C=C/c2ccco2)cc1	7	76*	-3	1	-1	-8
Cc1ccc(C(=O)Nc2sc3c(c2C(=O)O)CCCCC3)o1	-1	8	47*	-6	2	-32
OCc1cn(-c2ccccc2)nc1-c1ccc(-c2nn(-c3ccccc3)cc2CO)cc1	-1	0	3	x	-1	88*
O=C1C2CCCN2C(c2cccs2)N1c1ccc(F)cc1 (stereo unspecified)	-6	-1	1	x	-1	20
C=CCOc1ccccc1CN1CCSCC1	0	98*	1	7	0	16
CN(NC(=O)c1ccccc1F)c1ncccc1[N+](=O)[O-]	x	x	x	13	4	-6
C=CCn1c(-c2csc3c2CCC(C)C3)n[nH]c1=S (stereo unspecified)	10	-3	-1	7	2	80*
CNC(=S)N1CCN(C(=O)c2ccco2)CC1	-8	75*	11	6	-1	14
SMILES	PKD1 inh	L major viab	Arbovirus anti	Rad51 HR inh	Wee1 degr inh	CHOP inh
CC(C)OCCCNC(=O)CN1C(=O)/C(=C/c2ccccc2)Sc2ccccc21	5	59*	-6	2	-3	32
CCn1cc([N+](=O)[O-])c(C(=O)N2N=C(c3ccc4ccccc4c3)CC2c2cc(Br)ccc2O)n1 (stereo unspecified)	-6	100*	-37	9	4	27
O=C(c1ccc(Cl)cc1)c1ccc(OCC(O)CN2CCOCC2)cc1 (stereo unspecified)	3	63*	1	0	-1	38
O=c1[nH]c(/C(Cl)=C/c2cccc(F)c2)nc2cc(C(F)(F)F)ccc12	-5	6	12	-8	-3	70
Cc1ccc2c(CC(=O)O)coc2c1	-10	-7	4	-5	-3	-1
C=CCn1c(=O)/c(=C2/SC(C)=C(C)N2CC)s/c1=C1/C(=O)N(C)C(=S)N1c1ccccc1	-11	-1	x	x	3	x
C=CCN(CC=C)CCCOc1ccc(Br)cc1Cl	6	51*	1	11	8	0
C/C(=N\Nc1nc(Cl)c(Cl)cc1Cl)c1ccc(S(=O)(=O)NCc2ccco2)cc1	-2	100*	-2	0	2	87*
COC(=O)c1c(C)oc(C)c1S(=O)(=O)NC(c1ccccc1)c1ccccc1	x	x	x	x	-1	17
O=C(N=Nc1c(O)[nH]c2ccccc12)c1ccccc1NS(=O)(=O)c1cccs1	-19	68*	2	-6	3	7
O=C(Nc1ccccc1)C1=C(O)CC(c2ccc(Cl)cc2)N2CCN=C12 (stereo unspecified)	-2	92*	17	7	-1	36
COc1cc(NS(=O)(=O)c2ccc(OC)c(C)c2C)c(OC)cc1Cl	-3	100*	-17	1	5	x
CCc1ccc(C(=O)Nc2cc(C)ccc2F)s1	-4	3	-3	0	6	5
O=[N+]([O-])c1cnc2nc(-c3ccncc3)nn2c1O	3	9	-1	9	-4	10
CC(NC(=O)c1ccc(F)cc1)c1ccccc1 (stereo unspecified)	-5	-4	5	9	-1	-12
COc1cccc(N(C(=O)Cn2nnc(-c3ccc(C)cc3)n2)C(C(=O)NC(C)(C)C)c2c[nH]c3ccccc23)c1 (stereo unspecified)	7	20	-18	6	1	42
CCc1ccc(NC(=O)N(C2CCCCC2)C(C)c2cccnc2)cc1 (stereo unspecified)	0	90*	4	9	1	8
CC1Cc2ccccc2N1C(=O)CNc1ccccc1N1CCCCC1 (stereo unspecified)	0	27	0	-4	1	74*
COc1cc(NC(=O)c2ccc(C(C)(C)C)cc2)c(OC)cc1NC(=O)CN1CCCCC1	8	21	-22	-1	4	26
COc1ccc(S(=O)(=O)N2CCN(Cc3ccccc3)CC2)cc1	-10	8	1	-1	-1	31
C=CCn1c(-c2ccc(N)cc2)nc2ccccc21	1	24	-1	-1	0	30
Cc1nn(-c2ccccc2)c2c1C(c1ccc(Br)s1)C(C#N)=C(N)O2 (stereo unspecified)	-10	81*	-13	-14	9.1*	65
O=C(NCc1ccccc1)c1ccc(S(=O)(=O)N2CCCc3ccccc32)cc1	0	20	-3	-1	3	31
Cc1c(NC(=O)C(C)N2C(=O)C3CCCCC3C2=O)c(=O)n(-c2ccccc2)n1C (stereo unspecified)	-1	-10	-1	21	0	10
CCc1cc2ccc(OC)cc2nc1SCC(=O)Nc1cc(C)on1	-3	2	3	8	0	82*
Cc1cccc2cc(C(c3nnnn3Cc3ccccc3)N3CCN(c4ccccc4)CC3)c(=O)[nH]c12 (stereo unspecified)	-3	51*	2	4	-1	-16
CCCCNC(=O)Cn1c(=O)oc2cc(S(=O)(=O)N3CC(C)CC(C)C3)ccc21 (stereo unspecified)	-2	-12	-12	-8	1	94*

From PubChem BioAssay
